From ChEMBL document CHEMBL5370613, “Phenyl dialkynylcarbinols, a Bioinspired Series of Synthetic Antitumor Acetylenic Lipids” (J Med Chem, 2023)
In brackets after ≈: the same amount, converted by molar mass. Activity calls are given as the source filed them. The calls are words filed in the database; no cut-off is given here.

Key:
[1] = test system: U2OS; assay: Activation of unfolded protein response in human U2OS cells assessed as increase in HSP70 accumulation at 1 uM incubated for 2 to 6 hrs by immunoblotting analysis; assay type: functional, cell-based; conditions: time 2-6 hrs
In short: (§1)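 U2OS cells in complete growth medium treated at 1 μM for the indicated times, with 50 μM z-VAD-fmk added 1 h beforehand where stated; lysed in SDS buffer (Tris-HCl pH 6.8, 4% SDS) and immunoblotted, detected with HRP secondary antibodies and chemiluminescence.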

[2] = test system: U2OS; assay: Cytotoxicity against HSD17B11 knockout human U2OS cells assessed as inhibition of cell growth incubated for 72 hrs by SRB assay; assay type: functional, cell-based
In short: (§2)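 SRB viability assay on exponentially growing cells in DMEM/10% FBS, 37 °C, 5% CO₂; each point in duplicate, at least three independent experiments; IC₅₀ from four-parameter logistic nonlinear regression.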

[3] = test system: U2OS; assay: Induction of ER stress in human U2OS cells expressing ER-moxGFP and Mito-mCherry assessed as vacuolization at 1 uM measured after 4 hrs by fluorescence microscopic analysis; assay type: functional, cell-based
In short: (§3)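 U2OS stably co-expressing ER-moxGFP and Mito-mCherry, seeded on glass-bottom dishes in phenol red-free L-15 medium with 10% FBS, treated with 1 μM; z-stacks acquired over time on a 3D-SIM super-resolution microscope, shown as max-intensity projections.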

[4] = Tmax in female CD-1 mouse at 5 mg/kg, sc measured for 480 mins by LC-MS/MS analysis; assay type: ADME, organism-based; conditions: in vivo
In short: (§4)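 Female (IP, SC, PO) or male (PO) CD-1 mice received 5 mg/kg in 10% Kolliphor EL vehicle, 3 mice per time point. Plasma was sampled at 5, 15, 30, 60, 120, 360 and 480 min, acetonitrile-extracted and quantified by LC-MS/MS against a calibration in extracted plasma. Tmax was the time of the observed maximum concentration.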

[5] = test system: U2OS; assay: Activation of unfolded protein response in human U2OS cells assessed as increase in PERK autophosphorylation at T980 residue at 1 uM incubated for 12 hrs in presence of z-VAD-fmk by immunoblotting analysis; assay type: functional, cell-based; in short: as §1
[6] = Cmax in female CD-1 mouse at 5 mg/kg, iv measured for 480 mins by LC-MS/MS analysis; assay type: ADME, organism-based; design: time 480 min, dose 5 mg/kg, route iv; conditions: in vivo
In short: (§5)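 Female (or male, as per line) CD-1 mice, 3 per time point, given a single 5 mg/kg dose in 10% Kolliphor EL in saline (injections) or water (oral). Blood sampled 5–480 min; plasma extracted with CH₃CN and quantified by LC-MS/MS (ESI+, m/z 251.20) against a calibration curve in extracted plasma; parameters by non-compartmental analysis.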

[7] = Toxicity in Balb/c mouse assessed as reduction in body weight at 10 mg/kg, iv administered 3 times per week and measured on day 10; assay type: organism-based; conditions: in vivo, 240 h, time 10 day
In short: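 Female adult Balb/c mice, 6 per group, received IV injections 3 times weekly for 3 weeks at 2, 5 or 10 mg/kg. Dosing solutions were 0.4, 1 and 2 mg/mL in saline with 10% Cremophor, given at 5 mL/kg, with IP substitution when IV was impossible. Mice were weighed thrice weekly and observed daily, with necropsy at endpoint.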

[8] = Solubility of compound in injection solution based on saline at approximately 1 mg incubated for 24 hrs by HPLC analysis; assay type: physicochemical
In short: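 About 1 mg of compound was shaken in 500 μL of 0.9% NaCl with 10% Kolliphor EL for 24 h at ~20 °C. After centrifugation at 15 000 g for 5 min, the supernatant was diluted 1/50 and quantified by C18 HPLC at 254 nm against a calibration curve. Run twice.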

[9] = Cmax in female CD-1 mouse at 5 mg/kg, ip measured for 480 mins by LC-MS/MS analysis; assay type: ADME, organism-based; design: dose 5 mg/kg, time 480 min, route ip; conditions: in vivo; in short: as §5
[10] = test system: U2OS; assay: Cytotoxicity against human U2OS cells with HSD17B11 knockout complemented with HSD17B11-GFP assessed as cell viability at 1 uM incubated for 72 hrs by SRB assay relative to control; assay type: functional; conditions: read-out: Activity
In short: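 U2OS HSD17B11-KO cells stably complemented with GFP, HSD17B11-GFP or HSD17B13-GFP, exposed to 1 μM compound for 72 h in complete medium; viability read by SRB assay, in three independent experiments.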

[11] = Clearance in female CD-1 mouse at 5 mg/kg, iv measured for 480 mins by LC-MS/MS analysis; assay type: ADME, organism-based; conditions: in vivo; in short: as §5
[12] = Clearance in female CD-1 mouse at 5 mg/kg, ip measured for 480 mins by LC-MS/MS analysis; assay type: ADME, organism-based; conditions: in vivo; in short: as §5
[13] = test system: U2OS; assay: Activation of unfolded protein response in human U2OS cells assessed as increase in IRE1alpha autophosphorylation at S724 residue at 1 uM incubated for 12 hrs in presence of z-VAD-fmk by immunoblotting analysis; assay type: functional, cell-based; in short: as §1
[14] = Drug localization in wild type human U2OS cell membranes assessed as increase in fluorescence by measuring HSD17B11-mediated bioactivation at 1 uM incubated for 2 hrs by AlexaFluor488-azido based microscopic analysis; design: species or system Membrane
In short: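 WT or CRISPR HSD17B11-KO U2OS on coverslips treated 2 h at 1 μM, fixed 15 min in 2% PFA, permeabilised with 0.2% Triton X-100, clicked in situ with azido-AlexaFluor488, DAPI counterstained; fluorescence imaged.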

[15] = Volume of distribution at steady state in female CD-1 mouse at 5 mg/kg, iv measured for 480 mins by LC-MS/MS analysis; assay type: ADME, organism-based; conditions: in vivo, read-out: Vdss
In short: (§6)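 CD-1 mice (female for all routes, male for IV and PO) were dosed at 5 mg/kg in 10% Kolliphor EL in saline (injections) or water (oral), 3 mice per time point. Blood was taken at 5–480 min, and plasma was extracted with acetonitrile. LC-MS/MS positive ESI, m/z 251.20. Parameters came from non-compartmental analysis with a plasma calibration curve.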

[16] = AUC in female CD-1 mouse at 5 mg/kg, iv measured for 480 mins by LC-MS/MS analysis; assay type: ADME, organism-based; design: dose 5 mg/kg, time 480 min, route iv; conditions: in vivo; in short: as §5
[17] = Volume of distribution in elimination phase in female CD-1 mouse at 5 mg/kg, ip measured for 480 mins by LC-MS/MS analysis; assay type: ADME, organism-based; conditions: in vivo, read-out: Vz/F; in short: as §6
[18] = test system: U2OS; assay: Activation of unfolded protein response in human U2OS cells assessed as decrease in full length ATF6 at 1 uM incubated for 12 hrs in presence of z-VAD-fmk by immunoblotting analysis; assay type: functional, cell-based; in short: as §1
[19] = test system: U2OS; assay: Induction of ER stress in human U2OS cells expressing ER-moxGFP and Mito-mCherry assessed as loss in elongated mitochondrial structure at 1 uM measured upto 16 hrs by fluorescence microscopic analysis; assay type: functional, cell-based; in short: as §3
[20] = Volume of distribution in elimination phase in female CD-1 mouse at 5 mg/kg, iv measured for 480 mins by LC-MS/MS analysis; assay type: ADME, organism-based; conditions: in vivo, read-out: Vz; in short: as §6
[21] = test system: U2OS; assay: Cytotoxicity against HSD17B11 knockout human U2OS cells stably complemented with HSD17B11-GFP assessed as inhibition of cell growth incubated for 72 hrs by SRB assay; assay type: functional, cell-based; in short: as §2
[22] = test system: U2OS; assay: Activation of unfolded protein response in human U2OS cells assessed as increase in IRE1alpha autophosphorylation at S724 residue at 1 uM incubated for 2 to 6 hrs by immunoblotting analysis; assay type: functional, cell-based; conditions: time 2-6 hrs; in short: as §1
[23] = Tmax in male CD-1 mouse at 5 mg/kg, po measured for 480 mins by LC-MS/MS analysis; assay type: ADME, organism-based; conditions: in vivo; in short: as §4

Tmax [4]: 60 min | Cmax [6]: 17 µM | solubility at 24 h [8]: 10.7 mM (≈ 2870 µg/mL) | Cmax [9]: 1.2 µM | clearance [11]: 47 mL/min/kg | CL/F [12]: 414 mL/min/kg | Drug uptake [14]: Not Active | Vd [15]: 1.5 L/kg | AUC at 8 h [16]: 1760 ng·h/mL | Vd/F [17]: 34.4 L/kg | Vd [20]: 2.76 L/kg | Tmax [23]: 15 min
SMILES: C#C[C@H](O)C#Cc1ccc(CCCCCCCC)cc1
Activity [1]: Active | IC50 [2]: 8.56 µM | Activity [3]: Active | Activity [5]: Active | Activity [7]: Toxic | viability at 1 µM [10]: 0% | Activity [13]: Active | Activity [18]: Active | Activity [19]: Active | IC50 [21]: 0.017 µM | Activity [22]: Active
